Assay results as given in ChEMBL document CHEMBL3774346, “Rational design, synthesis and biological evaluation of 1,3,4-oxadiazole pyrimidine derivatives as novel pyruvate dehydrogenase complex E1 inhibitors” (Bioorg Med Chem, 2016).

Columns and labels:
[1] = Antibacterial activity against Synechocystis sp. PCC 6803; assay type: functional
[2] = Inhibition of Escherichia coli PDHc-E1 expressed in Escherichia coli TB1 using sodium pyruvate as substrate and ThDP after 3 mins by 2,6-DCPIP based microplate reader method
In short: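 The enzyme (7.1 µM) was preincubated 3 min at 37 °C with varied inhibitor in 50 mM K3PO4 pH 7.2, 2.0 mM pyruvate and 0.8 mM 2,6-DCPIP. ThDP (0–200 µM) started the reaction, read as A600 decrease. IC50 came from a Hill fit of initial rates.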

Rhizoctonia solani = experiment: Antifungal activity against Rhizoctonia solani at 100 ug/ml; assay type: functional
Botrytis cinerea = experiment: Antifungal activity against Botrytis cinerea at 100 ug/ml; assay type: functional
[3] = tested on: Colletotrichum orbiculare; experiment: Antifungal activity against Colletotrichum orbiculare at 100 ug/ml; assay type: functional
[4] = Antibacterial activity against Synechocystis sp. PCC 6803 at 10 uM; assay type: functional
Alternaria solani = experiment: Antifungal activity against Alternaria solani at 100 ug/ml; assay type: functional
[5] = Inhibition of Escherichia coli TB1 PDHc-E1 H106A mutant expressed in Escherichia coli TB1 using sodium pyruvate as substrate and ThDP after 3 mins by 2,6-DCPIP based microplate reader method
In short: (§1)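 Point mutants were made by PCR mutagenesis on a pMAL-c2x-PDHc-E1 template, DpnI-digested and passed through DH5α. […] Assays used 7.1 µM enzyme, 50 mM K3PO4 pH 7.2, 2.0 mM pyruvate and 0.8 mM DCPIP, with 3 min preincubation at 37 °C and ThDP (0–200 µM) start. A600 was read and IC50 taken by Hill fit.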

[6] = molecular target: T1, Pyruvate dehydrogenase E1 component subunit alpha, somatic form, mitochondrial (Sus scrofa) (UniProt P29804); experiment: Inhibition of pig heart PDHc-E1 using sodium pyruvate as substrate at 100 uM after 3 mins by 2,6-DCPIP based microplate reader method
T1 sequence (whole entry): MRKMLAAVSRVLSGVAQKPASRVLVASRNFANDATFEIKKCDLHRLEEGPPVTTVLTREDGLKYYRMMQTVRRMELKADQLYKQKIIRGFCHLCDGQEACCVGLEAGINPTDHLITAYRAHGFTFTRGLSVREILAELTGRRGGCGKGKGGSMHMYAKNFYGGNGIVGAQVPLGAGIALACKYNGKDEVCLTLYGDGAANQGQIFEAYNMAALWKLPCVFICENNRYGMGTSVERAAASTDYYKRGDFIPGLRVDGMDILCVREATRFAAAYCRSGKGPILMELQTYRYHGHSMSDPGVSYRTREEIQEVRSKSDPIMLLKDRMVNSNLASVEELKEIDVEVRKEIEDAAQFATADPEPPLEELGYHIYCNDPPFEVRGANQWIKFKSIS

Escherichia coli [7] = experiment: Inhibition of Escherichia coli PDHc-E1 expressed in Escherichia coli TB1 at 100 uM using sodium pyruvate as substrate after 3 mins by 2,6-DCPIP based microplate reader method
[8] = Inhibition of Escherichia coli PDHc-E1 V192A mutant expressed in Escherichia coli TB1 using sodium pyruvate as substrate and ThDP after 3 mins by 2,6-DCPIP based microplate reader method; in short: as §1
[9] = Inhibition of Escherichia coli PDHc-E1 E571A mutant expressed in Escherichia coli TB1 using sodium pyruvate as substrate and ThDP after 3 mins by 2,6-DCPIP based microplate reader method; in short: as §1
[10] = Inhibition of Escherichia coli PDHc-E1 F602A mutant expressed in Escherichia coli TB1 using sodium pyruvate as substrate and ThDP after 3 mins by 2,6-DCPIP based microplate reader method; in short: as §1
[11] = Inhibition of Escherichia coli PDHc-E1 M194A mutant expressed in Escherichia coli TB1 using sodium pyruvate as substrate and ThDP after 3 mins by 2,6-DCPIP based microplate reader method; in short: as §1
Escherichia coli [12] = experiment: Selectivity index, ratio of IC50 for Escherichia coli PDHc-E1 K392A mutant to IC50 for Escherichia coli WT PDHc-E1
[13] = Inhibition of Escherichia coli PDHc-E1 E522A mutant expressed in Escherichia coli TB1 using sodium pyruvate as substrate and ThDP after 3 mins by 2,6-DCPIP based microplate reader method; in short: as §1
[14] = Inhibition of Escherichia coli TB1 PDHc-E1 K392A mutant expressed in Escherichia coli TB1 using sodium pyruvate as substrate and ThDP after 3 mins by 2,6-DCPIP based microplate reader method; in short: as §1
Escherichia coli [15] = experiment: Selectivity index, ratio of IC50 for Escherichia coli PDHc-E1 H106A mutant to IC50 for Escherichia coli WT PDHc-E1

| Compound | EC50 [1] [µM] | IC50 [2] [µM] | IC50 [5] [µM] | inhibition [6] [%] | inhibition (Escherichia coli [7]) [%] | IC50 [8] [µM] | IC50 [9] [µM] | IC50 [10] [µM] | IC50 [11] [µM] | Ratio IC50 (Escherichia coli [12]) | IC50 [13] [µM] | IC50 [14] [µM] | Ratio IC50 (Escherichia coli [15]) | inhibition at 100 µg/mL (Rhizoctonia solani) [%] | inhibition at 100 µg/mL (Botrytis cinerea) [%] | inhibition at 100 µg/mL [3] [%] | inhibition at 10 µM [4] [%] | inhibition at 100 µg/mL (Alternaria solani) [%] |
| --- | --- | --- | --- | --- | --- | --- | --- | --- | --- | --- | --- | --- | --- | --- | --- | --- | --- | --- |
| Cc1ncc(Cn2cc(CSc3nnc(-c4cccc([N+](=O)[O-])c4)o3)nn2)c(N)n1 | 5.14 | 10.4 | – | – | – | – | – | – | – | – | – | – | – | 60 | 59 | 40 | 90 | 48 |
| Cc1ncc(Cn2cc(CSc3nnc(-c4cc([N+](=O)[O-])cc([N+](=O)[O-])c4)o3)nn2)c(N)n1 | 2.33 | 8.61 | – | – | – | – | – | – | – | – | – | – | – | 30 | 41 | 33 | 90 | 30 |
| Cc1ncc(Cn2cc(CSc3nnc(-c4ccc([N+](=O)[O-])cc4)o3)nn2)c(N)n1 | 9.04 | 7.59 | – | – | – | – | – | – | – | – | – | – | – | 55 | 45 | 35 | – | 60 |
| Cc1ncc(Cn2cc(COc3ccccc3)nn2)c(N)n1 | > 50 | 55.1 | – | – | – | – | – | – | – | – | – | – | – | – | – | – | < 30 | – |
| Cc1ncc(Cn2cc(CSc3nnc(-c4ccccc4)o3)nn2)c(N)n1 | 5.15 | 7.87 | – | – | – | – | – | – | – | – | – | – | – | 30 | 60 | 40 | 90 | 47 |
| Cc1ncc(Cn2cc(COc3ccc([N+](=O)[O-])cc3)nn2)c(N)n1 | > 50 | 8.8 | – | – | – | – | – | – | – | – | – | – | – | – | – | – | < 30 | – |
| Cc1ncc(Cn2cc(CSc3nnc(-c4ccc([N+](=O)[O-])cc4Cl)o3)nn2)c(N)n1 | 6.37 | 12.8 | – | – | – | – | – | – | – | – | – | – | – | 46 | 54 | 38 | – | 35 |
| Cc1ncc(Cn2cc(CSc3nnc(-c4sc(N)nc4C(F)(F)F)n3N)nn2)c(N)n1 | 3.24 | 5.03 | – | – | – | – | – | – | – | – | – | – | – | 11 | 20 | 35 | 90 | 21 |
| Cc1ncc(Cn2cc(CSc3nnc(-c4ccc(C(F)(F)F)cc4)o3)nn2)c(N)n1 | 5.35 | 15.9 | – | – | – | – | – | – | – | – | – | – | – | 0 | 45 | 45 | 90 | 35 |
| Cc1ncc(Cn2cc(COc3ccccc3[N+](=O)[O-])nn2)c(N)n1 | > 50 | 36.3 | – | – | – | – | – | – | – | – | – | – | – | – | – | – | < 30 | – |
| Cc1ncc(Cn2cc(COc3ccc(Cl)cc3Cl)nn2)c(N)n1 | > 50 | 18.7 | – | – | – | – | – | – | – | – | – | – | – | – | – | – | < 30 | – |
| Cc1ncc(Cn2cc(CSc3nnc(-c4ccccc4[N+](=O)[O-])o3)nn2)c(N)n1 | 4.76 | 9.84 | – | – | – | – | – | – | – | – | – | – | – | 40 | 54 | 48 | 90 | 58 |
| Cc1ncc(Cn2cc(COc3ccc(Cl)cc3)nn2)c(N)n1 | > 50 | 26.4 | – | – | – | – | – | – | – | – | – | – | – | – | – | – | < 30 | – |

Further lines, with some results ahead:

| EC50 [1] [µM] | IC50 [2] [µM] | IC50 [5] [µM] | inhibition [6] [%] | inhibition (Escherichia coli [7]) [%] | IC50 [8] [µM] | IC50 [9] [µM] | IC50 [10] [µM] | IC50 [11] [µM] | Ratio IC50 (Escherichia coli [12]) | IC50 [13] [µM] | IC50 [14] [µM] | Ratio IC50 (Escherichia coli [15]) | Compound | inhibition at 100 µg/mL (Rhizoctonia solani) [%] | inhibition at 100 µg/mL (Botrytis cinerea) [%] | inhibition at 100 µg/mL [3] [%] | inhibition at 10 µM [4] [%] | inhibition at 100 µg/mL (Alternaria solani) [%] |
| --- | --- | --- | --- | --- | --- | --- | --- | --- | --- | --- | --- | --- | --- | --- | --- | --- | --- | --- |
| 2.28 | 12.4 | – | – | – | – | – | – | – | – | – | – | – | Cc1ncc(Cn2cc(CSc3nnc(-c4ccccc4Cl)o3)nn2)c(N)n1 | – | – | – | – | – |
| 0.83 | 0.97 | 11.6 | 26.1 | 100 | 33.2 | 5.02 | 5.08 | 19.1 | 20 | 10.8 | 20.4 | 11 | CNc1nc(C(F)(F)F)c(-c2nnc(SCc3cn(Cc4cnc(C)nc4N)nn3)o2)s1 | 14 | 50 | 36 | 90 | 41 |
| 5.25 | 7.08 | – | – | – | – | – | – | – | – | – | – | – | Cc1ncc(Cn2cc(CSc3nnc(-c4ccc(Cl)cc4)o3)nn2)c(N)n1 | 46 | 45 | 52 | 90 | 60 |
| 1.63 | 4.36 | – | 27.1 | 100 | – | – | – | – | – | – | – | – | Cc1ncc(Cn2cc(CSc3nnc(-c4sc(N)nc4C)o3)nn2)c(N)n1 | 11 | 31 | 24 | 90 | 56 |
| 2.3 | 7.02 | – | – | – | – | – | – | – | – | – | – | – | Cc1ncc(Cn2cc(CSc3nnc(-c4sc(N)nc4C)n3N)nn2)c(N)n1 | 16 | 16 | 26 | 90 | 29 |
| 5.99 | 13.2 | – | – | – | – | – | – | – | – | – | – | – | Cc1ncc(Cn2cc(CSc3nnc(-c4ccc(Cl)cc4Cl)o3)nn2)c(N)n1 | – | – | – | – | – |
| 9.86 | 15.7 | – | – | – | – | – | – | – | – | – | – | – | CNc1nc(C(F)(F)F)c(-c2nnc(SCc3cn(Cc4cnc(C)nc4N)nn3)n2N)s1 | 11 | 8 | 28 | – | 21 |
| 1.61 | 3.94 | – | 28.3 | 100 | – | – | – | – | – | – | – | – | Cc1ncc(Cn2cc(CSc3nnc(-c4sc(N)nc4C(F)(F)F)o3)nn2)c(N)n1 | 11 | 60 | 25 | 90 | 53 |
| 8.05 | 19.2 | – | – | – | – | – | – | – | – | – | – | – | Cc1ncc(Cn2cc(CSc3nnc(-c4ccccc4F)o3)nn2)c(N)n1 | 0 | 28 | 32 | – | 40 |
| 5.34 | 9.11 | – | – | – | – | – | – | – | – | – | – | – | Cc1ncc(Cn2cc(CSc3nnc(-c4ccc(F)cc4)o3)nn2)c(N)n1 | 0 | 60 | 32 | 90 | 44 |
| 2.99 | 11.1 | – | – | – | – | – | – | – | – | – | – | – | CNc1nc(C)c(-c2nnc(SCc3cn(Cc4cnc(C)nc4N)nn3)n2N)s1 | 17 | 11 | 16 | 90 | 25 |
| 1.51 | 6.62 | – | 15.6 | 100 | – | – | – | – | – | – | – | – | CNc1nc(C)c(-c2nnc(SCc3cn(Cc4cnc(C)nc4N)nn3)o2)s1 | 11 | 31 | 26 | 90 | 44 |
